These results are taken from ChEMBL document CHEMBL1147007, “Optimization of 2-aminothiazole derivatives as CCR4 antagonists” (Bioorg Med Chem Lett, 2006).

A value given as a limit tells only on which side of the number the result lay.

For data set [1], the target named is T1, C-C chemokine receptor type 4 (Homo sapiens, UniProt P51679).
T1 sequence (P51679 whole entry): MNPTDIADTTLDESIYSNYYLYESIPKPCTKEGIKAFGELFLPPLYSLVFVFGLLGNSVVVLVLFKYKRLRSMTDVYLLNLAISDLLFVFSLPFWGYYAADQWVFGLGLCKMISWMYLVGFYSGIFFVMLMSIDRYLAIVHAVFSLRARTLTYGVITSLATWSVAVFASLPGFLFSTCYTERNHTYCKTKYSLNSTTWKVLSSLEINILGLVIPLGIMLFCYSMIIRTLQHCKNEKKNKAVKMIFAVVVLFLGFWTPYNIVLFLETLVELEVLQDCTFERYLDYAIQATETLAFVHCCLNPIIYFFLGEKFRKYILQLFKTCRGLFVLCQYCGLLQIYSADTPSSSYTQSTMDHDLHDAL
As to the kind of experiment: Displacement of [125I]TARC from CCR4 expressed in human CEM cell line. Format: cell-based, CCRF-CEM. The method, boiled down:
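CEM cells at 5 · 10^6/mL in RPMI-1640 with 0.5% BSA, incubated with compound (diluted in DMSO) and [125I]TARC diluted to 100 pM in buffer, 2 h at room temperature. Bound ligand collected by filtration through GF/B filters and counted by scintillation. Values are means of three experiments (standard deviation ±30%).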
A general note: In a radioligand displacement assay an active substance lowers the binding of a labelled ligand.

Data set [2] has as its target T1, C-C chemokine receptor type 4. In words: Displacement of [125I]MDC from CCR4 expressed in human CEM cell line. Format: cell-based, CCRF-CEM.
A short description of data set [3]: Clearance in rat at 0.5 mg/kg, iv. The conditions noted are these: in vivo. On the set-up: dose 0.5 mg/kg, route intravenous. Format: ADME, organism-based.
A short description of data set [4]: Terminal half life in rat at 0.5 mg/kg, iv. The conditions noted are these: in vivo. It counts as ADME, organism-based. On the set-up: dose 0.5 mg/kg, route intravenous.
Data set [5] can be described thus: Oral bioavailability in rat at 2 mg/kg, po. Format: ADME, organism-based. To be noted: in vivo. The method, boiled down:
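Rats dosed by oral gavage at 2 mg/kg; oral bioavailability determined.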

On to `Cc1cccc(Nc2nc(C(C)(C)C)cs2)c1`, for which, in data set [1], the IC50 was 2000 nM.
In data set [1], `Cc1cccc(Nc2cc(CN(Cc3ccccc3C(F)(F)F)CC3CCCCC3)nn2C)c1C` returned an IC50 of 370 nM.
On the same count and under the same terms, as for `CCn1ccc2c(Nc3nc(C(C)(C)C)cs3)cccc21`, the figure is 210 nM; as for `Cc1cccc(Nc2cc(CN(Cc3ccccc3C(F)(F)F)CC3CCCCC3)n[nH]2)c1C`, more than 25000 nM.
On to `NCc1csc(Nc2cccc3ccccc23)n1`, for which the IC50 in data set [1] is more than 25000 nM.
Take `c1ccc2c(Nc3nc(CN(CC4CCCCC4)CC4CCCCC4)cs3)cccc2c1`: the IC50 worked out at 31 nM in data set [2] and 18 nM in data set [1]. In data set [3], this compound gave a clearance of 17.8 mL/min/kg. For the same compound, the half-life in data set [4] was 3.6 h. In addition, the bioavailability in data set [5] worked out at 63%.
On to `Cc1ccccc1Nc1nc(C(C)(C)C)cs1`, for which the 50% inhibitory concentration (IC50) in data set [1] stood at 900 nM.
In data set [1], `CC(C)(C)Cc1csc(Nc2cccc3ccccc23)n1` returned an IC50 of 220 nM.
Still for that read-out and setting: in the case of `CC(C)(C)c1csc(Nc2ccccc2)n1` it was 4500 nM.
Regarding `Cc1csc(N(C)c2cccc3ccccc23)n1`, the IC50 in data set [1] is more than 25000 nM.
On the same count and under the same terms, as for `Cc1cccc(Nc2nc(C(C)(C)C)cs2)c1C`, the figure is 260 nM; as for `CC(C)c1ccccc1Nc1nc(C(C)(C)C)cs1`, 440 nM; as for `CC(C)(C)c1ccc(-c2csc(Nc3cccc4ccccc34)n2)cc1`, 900 nM.
`Cc1cccc(Nc2cc(CN(Cc3ccccc3C(F)(F)F)CC3CCCCC3)no2)c1C` gave an IC50 in data set [1] of 12100 nM.
The same measure, in the same setting: in the case of `CC(C)(C)c1csc(Nc2cccc3cccnc23)n1` it was more than 25000 nM; in that of `CC(C)CN(Cc1csc(Nc2cccc3ccccc23)n1)CC(C)C`, 45 nM; in that of `CC(C)(C)c1csc(Nc2cccc3ccccc23)n1`, 80 nM.
Same read-out and setting: in the case of `FC(F)(F)c1ccccc1CN(Cc1csc(Nc2cccc3ccccc23)n1)CC1CCCCC1` it was 14 nM; in that of `CC(C)(C)c1csc(Nc2cccc3cnccc23)n1`, 1500 nM; in that of `CCN(CC)Cc1csc(Nc2cccc3ccccc23)n1`, 800 nM.
Same read-out and setting: in the case of `CC(C)(C)c1csc(Nc2cccc3c2CCCC3)n1` it was 210 nM; in that of `c1ccc(-c2csc(Nc3cccc4ccccc34)n2)cc1`, 5500 nM; in that of `CCNCc1csc(Nc2cccc3ccccc23)n1`, 1000 nM.
Consider `CC(C)c1csc(Cc2cccc3ccccc23)n1`, for which, in data set [1], the IC50 is more than 25000 nM.
Consider `CC(C)(C)c1coc(Nc2cccc3ccccc23)n1`, for which the IC50 in data set [1] came out at 80 nM.
Same read-out and setting: in the case of `CC(C)c1csc(Nc2cccc3ccccc23)n1` it was 170 nM; in that of `Cc1cccc(Nc2cccc(CN(Cc3ccccc3C(F)(F)F)CC3CCCCC3)n2)c1C`, 340 nM; in that of `CC(C)(C)c1csc(Nc2cccc3[nH]ccc23)n1`, 490 nM.
Take `Cn1ccc2c(Nc3nc(C(C)(C)C)cs3)cccc21`: in data set [1], the IC50 worked out at 37 nM.
The same measure, in the same setting: in the case of `CC(C)(C)c1csc(Nc2cccc3ncccc23)n1` it was 300 nM.
Take `Cc1csc(Nc2cccc3ccccc23)n1`: the IC50 in data set [2] amounted to 3000 nM; in data set [1], 1700 nM. In data set [3], this compound gave a clearance of 70 mL/min/kg. In data set [4], this compound gave a half-life of 0.4 h. This compound also gave a bioavailability in data set [5] of 2%.
For the compound `CC(C)(C)c1ccnc(Nc2cccc3ccccc23)n1`, in data set [1], the 50% inhibitory concentration (IC50) was more than 25000 nM.

What is called IC50 is the midpoint of a concentration-inhibition curve. A low value points to higher potency. Broadly, the clearance is the rate of elimination divided by the concentration. The low end stands for inefficient removal, the high end for efficient removal. In general, half-life refers to how long it takes for the measured level to halve. Low values mean fast loss, high ones slow loss. For orientation: bioavailability means the share of a dose that reaches the circulation, judged against a reference dose that is usually intravenous. Higher therefore signals good availability.
